The source of these data is ChEMBL document CHEMBL4017507 (J Med Chem, 2017).

Series [1] can be described thus: Cytotoxicity against human HEL cells assessed as alteration to cell morphology by microscopic analysis. It is filed as cell-based. Put shortly: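 Minimal cytotoxic concentration is the compound concentration giving a microscopically visible alteration of HEL cell morphology, scored in the antiviral assay cultures.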
In series [2] the test system is Human alphaherpesvirus 1. In words: Antiviral activity against ACV-resistant thymidine kinase deficient Herpes simplex virus 1 KOS infected in human HEL cells assessed as inhibition of virus-induced cytopathic effect. Conditions: Human alphaherpesvirus 1, KOS. It is filed as functional, cell-based. Put shortly:
(§1)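 Confluent HEL fibroblast monolayers were inoculated in 96-well plates with 100 CCID50 of virus in the presence of serially varied compound concentrations. Cytopathicity was scored once untreated infected controls reached full CPE.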
A general note: Cytopathic effects are the visible damage that an infection or toxin causes in cultured cells.

Series [3] has as its system Human alphaherpesvirus 3. In words: Antiviral activity against Varicella-Zoster virus OKA infected in human HEL cells assessed as inhibition of virus-induced cytopathic effect. Conditions: Human alphaherpesvirus 3, strain Oka vaccine. In kind it is functional, cell-based. The essentials: (§2)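 Confluent HEL fibroblast cultures were inoculated with 20 PFU of VZV in the presence of varying compound concentrations. Plaque formation was recorded once untreated infected controls reached completion.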

Series [4] deals with Human betaherpesvirus 5. In words: Antiviral activity against human cytomegalovirus Davis infected in human HEL cells assessed as inhibition of virus-induced cytopathic effect. Conditions: Human betaherpesvirus 5, Davis. It is filed as functional, cell-based. The essentials:
as §1

The subject of series [5] is Human betaherpesvirus 5. The experiment in a line: Antiviral activity against human cytomegalovirus AD-169 infected in human HEL cells assessed as inhibition of virus-induced cytopathic effect. In kind it is functional, cell-based. Conditions: Human betaherpesvirus 5, AD-169, HEL. Put shortly: as §1
The subject of series [6] is Human alphaherpesvirus 2. The experiment in a line: Antiviral activity against Herpes simplex virus 2 G infected in human HEL cells assessed as inhibition of virus-induced cytopathic effect. It is filed as functional, cell-based. The note with it: Human alphaherpesvirus 2, strain G. The essentials: as §1
The subject of series [7] is Human immunodeficiency virus 1. In words: Antiviral activity against HIV1 X4LAI.04 infected in human MT4 cells assessed as decrease in viral replication by p24gag-based luminex assay. It is filed as functional, cell-based. Conditions: Human immunodeficiency virus 1, X4LAI.04, MT4. Put shortly: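 10^6 MT-4 cells were infected with HIV-1 X4LAI.04 (7 ng p24) for 2 h at 37 °C, then washed with PBS and resuspended. Compounds were added and cultures were kept 3 days at 37 °C. Supernatant p24 was measured by bead-based Luminex. Inhibition was calculated as (1 − p24 treated/p24 untreated) × 100, and EC50 was derived from it.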

For series [8], the system named is MT4. In words: Cytotoxicity against human MT4 cells assessed as reduction in cell viability by cell counting method. It is filed as cell-based. Put shortly: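 MT-4 cultures, untreated or treated, were assessed with an automated cell counter using propidium iodide staining to enumerate total and dead cells.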
Series [9] relates to Human alphaherpesvirus 1. The experiment in a line: Antiviral activity against Herpes simplex virus 1 KOS infected in human HEL cells assessed as inhibition of virus-induced cytopathic effect. In kind it is functional, cell-based. The note with it: Human alphaherpesvirus 1, KOS. Put shortly:
as §1

In series [10] the test system is Human alphaherpesvirus 3. In words: Antiviral activity against thymidine kinase deficient Varicella-Zoster virus 07-1 infected in human HEL cells assessed as inhibition of virus-induced cytopathic effect. It is filed as functional, cell-based. The note with it: Human alphaherpesvirus 3, 07-1, HEL. The essentials: as §2
The test system of series [11] is HEL. In words: Cytotoxicity against human HEL cells assessed as cell growth inhibition by cell counting method. It is filed as cell-based.
Series [12] has as its system CCRF-CEM. In words: Cytostatic activity human CEM cells assessed as reduction in cell viability after 72 hrs by cell counting method. It is filed as cell-based. Conditions: ccrf-cem, 72 h. The essentials:
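(5–7.5) × 10^? CEM cells per well were grown with compound for 72 h at 37 °C under humidified CO2. Cells were counted in a Coulter counter.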

Each structure is given as a SMILES string.

For orientation: EC50 means the concentration giving half of the maximal effect. As a reminder, the IC50 is the concentration that inhibits the measured activity by half. In general, CC50 refers to the concentration that lowers cell viability or growth by half. Turning to `C[C@H](NP(=O)(OCC(CO)OCn1cnc2c(=O)[nH]c(N)nc21)Oc1ccccc1)C(=O)OCc1ccccc1` (stereo partly drawn), the MCC in [1] is > 100 µM. Further, the EC50 in series [2] is 3 µM; in [3] it was 7.3 µM; in [4], 5 µM; in series [5], 7.9 µM; in series [6], 3 µM; in series [7], 17 µM. In addition, the concentration giving a half-maximal response (EC50) turned out to be 0.6 µM in series [9] and 3.2 µM in [10]. Further, the IC50 in [8] came out at 20 µM. For the same molecule, the CC50 in series [11] was ≥ 81 µM.

For `C[C@H](NP(=O)(OCC(CCn1cnc2c(=O)[nH]c(N)nc21)COP(=O)(N[C@@H](C)C(=O)OCc1ccccc1)Oc1cccc2ccccc12)Oc1cccc2ccccc12)C(=O)OCc1ccccc1` (stereo partly drawn), in series [1], the MCC was 50 to 100 µM. Moreover, the EC50 was > 100 µM in series [2]; 13.5 µM in series [3]; > 50 µM in [4]; > 50 µM in series [5]; > 100 µM in series [6]; > 100 µM in series [9]. Besides, the concentration giving a half-maximal response (EC50) in series [10] is > 50 µM. The figures for the half-maximal cytotoxic concentration (CC50) in series [11] and in series [12] were > 100 µM and > 10 µM, respectively.

As for `C[C@H](NP(=O)(OCC(CCn1cnc2c(=O)[nH]c(/N=C/N(C)C)nc21)COP(=O)(N[C@@H](C)C(=O)OCc1ccccc1)Oc1cccc2ccccc12)Oc1cccc2ccccc12)C(=O)OCc1ccccc1` (stereo partly drawn), the MCC in series [1] is 50 to 100 µM. Besides, the concentration giving a half-maximal response (EC50) in series [2] is > 100 µM; in series [3], 8.8 µM; in series [4], > 20 µM; in [5], > 20 µM; in [6], > 100 µM; in series [7] it was 3.2 µM. The results for the EC50 in [9] and in series [10] were > 100 µM and 11.7 µM, respectively. For the same molecule, the half-inhibitory concentration (IC50) in series [8] amounted to 4 µM. For the same molecule, the CC50 in series [11] and in [12] was 19 µM throughout.

Regarding `CC(C)OC(=O)[C@H](C)NP(=O)(OCC(COP(=O)(N[C@@H](C)C(=O)OC(C)C)Oc1cccc2ccccc12)OCn1cnc2c(=O)[nH]c(N)nc21)Oc1cccc2ccccc12` (stereo partly drawn), the MCC in [1] is ≥ 100 µM. The EC50 in series [2] is ≥ 73 µM; in [3], 4.2 µM; in series [4] it was 2.7 µM; in series [5] it was 16.3 µM; in [6], 1.4 µM; in series [7], 8.5 µM. For the same molecule, the EC50 in [9] was found to be 1.2 µM; in series [10], 1.1 µM. In [8], the IC50 came to 6 µM. Moreover, the 50% cytotoxic concentration (CC50) in series [11] is > 50 µM; in series [12] it was > 100 µM.

Take `C[C@H](NP(=O)(OCC(COP(=O)(N[C@@H](C)C(=O)OCc1ccccc1)Oc1ccccc1)OCn1cnc2c(=O)[nH]c(N)nc21)Oc1ccccc1)C(=O)OCc1ccccc1` (stereo partly drawn): the MCC in series [1] was > 100 µM. The EC50 in [2] turned out to be 14.5 µM; in series [3], 23.3 µM; in series [5], 44.7 µM; in series [6] it was 2.5 µM; in series [7], 30 µM; in series [9], 3 µM. Further, the EC50 in [10] was found to be 21.3 µM. The IC50 in series [8] is > 150 µM. The CC50 in series [11] was > 100 µM; in [12] it was 159 µM.

Regarding `CC(C)(NP(=O)(OCC(COP(=O)(NC(C)(C)C(=O)OCc1ccccc1)Oc1cccc2ccccc12)OCn1cnc2c(=O)[nH]c(N)nc21)Oc1cccc2ccccc12)C(=O)OCc1ccccc1` (stereo not drawn), the MCC in series [1] was 50 to 100 µM. The EC50 was 1.6 µM in series [2]; 13.6 µM in series [3]; 50 µM in series [4]; ≥ 44.9 µM in series [5]; 0.9 µM in series [6]; > 150 µM in series [7]. In addition, the concentration giving a half-maximal response (EC50) in [9] amounted to 0.3 µM; in series [10] it was 7.2 µM. For the same molecule, the IC50 in series [8] was > 150 µM. For the same molecule, the CC50 in series [11] is > 100 µM; in series [12], > 20 µM.

In the case of `CC(C)(NP(=O)(OCC(COP(=O)(NC(C)(C)C(=O)OCc1ccccc1)Oc1ccccc1)OCn1cnc2c(=O)[nH]c(N)nc21)Oc1ccccc1)C(=O)OCc1ccccc1` (stereo not drawn), in series [1], the MCC is > 50 µM. For the same molecule, the EC50 in series [2] was determined as 1.5 µM; in series [3], 21.7 µM; in [4], 23.6 µM; in series [5], 50 µM; in series [6] it was 2.5 µM; in [7], 10 µM. The half-maximal effective concentration (EC50) in series [9] is 1.5 µM; in series [10] it was 8.3 µM. The half-maximal inhibitory concentration (IC50) in [8] came to 13 µM. In addition, the CC50 in series [11] came to 82 µM; in series [12], 47 µM.

For `CC(C)(NP(=O)(OCC(CO)OCn1cnc2c(=O)[nH]c(N)nc21)Oc1cccc2ccccc12)C(=O)OCc1ccccc1` (stereo not drawn), the MCC in series [1] was 50 to 100 µM. Moreover, the concentration giving a half-maximal response (EC50) in series [2] was determined as 1.4 µM; in series [3], 13 µM; in [4], 4.9 µM; in series [5] it was 6.6 µM; in series [6], 0.85 µM; in [7] it was 10 µM. The concentration for a half-maximal effect (EC50) in series [9] is 0.6 µM; in series [10], > 50 µM. The IC50 in series [8] turned out to be 26 µM. Moreover, the CC50 in [11] and in series [12] was > 100 µM each time.

As to `CC(C)(NP(=O)(OCC(CO)OCn1cnc2c(=O)[nH]c(N)nc21)Oc1ccccc1)C(=O)OCc1ccccc1` (stereo not drawn), the MCC in series [1] is 50 to 100 µM. Moreover, the half-maximal effective concentration (EC50) in [2] was 0.15 µM; in [3], 7.3 µM; in series [4], 15.8 µM; in series [5] it was 38.6 µM; in series [6], 0.3 µM; in [7] it was > 150 µM. Besides, the half-maximal effective concentration (EC50) in series [9] stood at 0.09 µM; in [10], 3.3 µM. In series [8], the IC50 was > 150 µM. The CC50 in series [11] and in series [12] was > 100 µM each time.

On to `CC(C)(NP(=O)(OCC(CO)CCn1cnc2c(=O)[nH]c(N)nc21)Oc1cccc2ccccc12)C(=O)OCc1ccccc1` (stereo not drawn), for which the MCC in [1] was 50 to 100 µM. Further, the EC50 is > 100 µM in series [2]; 20.9 µM in [3]; > 50 µM in [4]; > 50 µM in series [5]; 52 µM in series [6]; 95 µM in [7]. The results for the EC50 in series [9] and in [10] were 75 µM and > 50 µM, respectively. Moreover, in series [8], the half-inhibitory concentration (IC50) came out at 100 µM. In addition, the half-maximal cytotoxic concentration (CC50) in series [11] is > 100 µM.

For the molecule `C[C@H](NP(=O)(OCC(COP(=O)(N[C@@H](C)C(=O)OCc1ccccc1)Oc1cccc2ccccc12)OCn1cnc2c(=O)[nH]c(N)nc21)Oc1cccc2ccccc12)C(=O)OCc1ccccc1` (stereo partly drawn), the MCC in series [1] was in the range of 50 to 100 µM. The concentration for a half-maximal effect (EC50) in series [2] was found to be 2.5 µM; in [3] it was 6.2 µM; in [4], 11.2 µM; in series [5], 27.4 µM; in series [6] it was 2.5 µM; in series [9], 1.3 µM. Further, the EC50 in series [10] was determined as 4.1 µM. Also, the half-maximal inhibitory concentration (IC50) in [8] was > 150 µM. The half-maximal cytotoxic concentration (CC50) in [11] was > 100 µM.

For the molecule `C[C@H](NP(=O)(OCC(CCn1cnc2c(=O)[nH]c(/N=C/N(C)C)nc21)COP(=O)(N[C@@H](C)C(=O)OCc1ccccc1)Oc1ccccc1)Oc1ccccc1)C(=O)OCc1ccccc1` (stereo partly drawn), the MCC in series [1] was 50 to 100 µM. The EC50 in [2] was > 100 µM; in series [3], 29.8 µM; in series [4], > 50 µM; in [5], > 50 µM; in series [6], > 100 µM; in series [7], 9 µM. Moreover, the concentration giving a half-maximal response (EC50) in [9] was > 100 µM; in [10] it was 28.6 µM. The 50% inhibitory concentration (IC50) in series [8] was found to be 10 µM. Moreover, the figures for the CC50 in series [11] and in [12] were 47 µM and 21 µM, respectively.

For `Nc1nc2c(ncn2COCCO)c(=O)[nH]1` [ACYCLOVIR], in series [11], the CC50 is 787 µM.
